# Assay results taken from ChEMBL document CHEMBL1154480, “Synthesis and evaluation of 4-amino-3,4-dihydro-2H-naphthalen-1-one derivatives as mast cell stabilising and anti-inflammatory compounds” (Eur J Med Chem, 2008).
# Calls of active or inactive are those of the source. No cut-off for these calls is given here.
# How the values were obtained:
# [1] = system: Mus musculus; assay: Antiinflammatory activity in Laca mouse assessed as inhibition of arachidonic acid-induced ear oedema at 300 ug/ear; assay type: functional
# Summary of the method: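 Male Laca mice (25-30 g), groups of five, sedated with sodium pentobarbitone 60 mg kg-1 i.p. Compound or indomethacin at 300 µg ear-1 and arachidonic acid at 1 mg ear-1, all in acetone. 5 mm punch biopsies taken from both ears and weighed; left-ear weight subtracted from right. Inhibition calculated against the AA-only group. Student's t-test; at least 5 animals.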
# [2] = system: Mast cell; assay: Inhibition of compound-48/80 induced degranulation in Wistar rat peritoneal mast cells assessed as histamine release at 20 uM by spectrophotometry; assay type: functional
# Summary of the method: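 Peritoneal cells recovered by lavage with 15 ml HEPES buffer at 37 °C from a female Wistar rat (250-300 g). Cells washed by centrifugation, >90% viable, about 1.4% mast cells. Stopped with iced buffer; released histamine measured by o-phthalaldehyde spectrophotometry. Mean of at least five experiments, SE given.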
# [3] = system: Mast cell; assay: Inhibition of compound-48/80 induced degranulation in Wistar rat peritoneal mast cells assessed as histamine release at 20 uM by spectrophotometry
# [4] = system: Mast cell; assay: Inhibition of compound-48/80 induced degranulation in Wistar rat peritoneal mast cells assessed as histamine release by spectrophotometry; assay type: functional, cell-based
# Summary of the method: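 Female Wistar rat (250-300 g) peritoneal lavage cells in HEPES buffer, unpurified, preincubated with compound across a dose range. Stopped with iced buffer; histamine release measured spectrophotometrically as o-phthalaldehyde complex. IC50 derived from dose-response curve fitting.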
# [5] = system: Mast cell; assay: Inhibition of A23187-induced degranulation in Wistar rat peritoneal mast cells assessed as histamine release by spectrophotometry
# [6] = system: Mast cell; assay: Inhibition of compound-48/80 induced degranulation in Wistar rat peritoneal mast cells assessed as histamine release by spectrophotometry
# [7] = system: Mast cell; assay: Inhibition of concanavalin A-induced degranulation in Wistar rat peritoneal mast cells assessed as histamine release by spectrophotometry
compound,measurement,setting,value
CCC(=O)NC1CCC(=O)c2ccccc21 (centres undefined),inhibition (INH),[1],11%
COc1cc(CN(C2CCCC2)C2CCC(=O)c3ccccc32)cc(OC)c1OC (centres undefined),Activity,[2],inactive
N#Cc1ccc(CN(C2CCCC2)C2CCC(=O)c3ccccc32)cc1 (centres undefined),inhibition at 20 µM,[3],67%
O=C1CCC(N(Cc2ccc3ccccc3c2)C2CCCC2)c2ccccc21 (centres undefined),inhibition at 20 µM,[3],77%
COc1ccc2c(c1)c(CC(=O)O)c(C)n2C(=O)c1ccc(Cl)cc1 [INDOMETHACIN],inhibition (INH),[1],74%
CC(=O)N(C1CCCC1)C1CCC(=O)c2ccccc21 (centres undefined),inhibition (INH),[1],2%
O=C1CCC(N(C(=O)Cc2ccccc2)C2CCCC2)c2ccccc21 (centres undefined),inhibition (INH),[1],53%
CN(Cc1ccccc1)C1CCC(=O)c2ccccc21 (centres undefined),Activity,[2],inactive
same,Activity,[4],inactive
CC(=O)c1ccccc1CN(C)Cc1ccccc1,Activity,[2],inactive
same,Activity,[4],inactive
CN(C1CCCC1)C1CCC(=O)c2ccccc21 (centres undefined),inhibition at 20 µM,[3],43%
C=CCN(C1CCCC1)C1CCC(=O)c2ccccc21 (centres undefined),Activity,[2],inactive
O=C1CCC(N(Cc2ccc([N+](=O)[O-])cc2)C2CCCC2)c2ccccc21 (centres undefined),inhibition at 20 µM,[3],65%
O=C1CCC(N(Cc2ccccc2)C2CCCC2)c2ccccc21 (centres undefined),IC50,[5],280 nM
same,IC50,[6],2400 nM
same,IC50,[7],7.2 µM
same,inhibition at 20 µM,[3],99%
O=C(O)c1cc(=O)c2c(OCC(O)COc3cccc4oc(C(=O)O)cc(=O)c34)cccc2o1 [CROMOLYN SODIUM],inhibition at 20 µM,[3],10%
